The nature of series [1]: folding enthalpy; higher = less favourable; fluorescence melt of hairpins on a sequencing array, two-state fit. The note with it: sodium 0.088 M. In short, it runs like this: (§1)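 In 50 mM Na-HEPES pH 8.0 containing 25 mM NaCl, hairpins from the library on a sequenced MiSeq flow cell were imaged for Cy3 fluorescence at 2.5 °C steps up to 60 °C, with Cy3 and quencher oligos annealed. After normalisation to pre-quench Cy3 and to control constructs, two-state fits with bootstrapping gave melting temperature and folding enthalpy. Four replicates were combined by inverse-variance weighting, and fitted temperatures were shifted up by 9.35 °C to match UV melts.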

A short description of series [2]: melting temperature; fluorescence melt of hairpins on a sequencing array, two-state fit, raised by 9.35 °C to match UV melts. The note with it: sodium 0.088 M. In short, it runs like this: as §1

As to GGGTCCGAAAGGATTCCC ((((((....)))..))), in series [1], the folding enthalpy was -22.2 kcal/mol. In addition, in series [2], the Tm was 44.1 °C.
On the same counts, the results for GGGTCCGGAAACGGACTC (.(((((....))))).) are -15.2 kcal/mol and 61.3 °C.
As for GGGTCCGGAAACGGATCC ((.((((....)))).)), the folding enthalpy in series [1] was -38.1 kcal/mol. In addition, the Tm in series [2] was found to be 59.1 °C.
Regarding GGGTCGCGAAAGCGCCCC (((.(((....))).))), the folding enthalpy in series [1] was -18.6 kcal/mol. The Tm in series [2] amounted to 66.8 °C.
Regarding GGGTCGGGAAACTGGCCC (((.(.(....).).))), the folding enthalpy in series [1] is -35.8 kcal/mol. In addition, the Tm in series [2] was 50.6 °C.
In the case of GGGTCTCCGAAAGGACCC (((..(((....)))))), the folding enthalpy in series [1] is -26.5 kcal/mol. Moreover, in series [2], the Tm was 51.4 °C.
Turning to GGGTCTGGAAACAGACCC (((((((....))))))), in series [1], the folding enthalpy is -36.1 kcal/mol. In addition, the Tm in series [2] was found to be 68.8 °C.
As for GGGTCTGGAAACAGGCCC (((.(((....))).))), the folding enthalpy in series [1] is -46.8 kcal/mol. In series [2], the Tm is 59.8 °C.
GGGTGACGAAAGTCCCC (((.(((....)))))): in series [1], the folding enthalpy is -34.9 kcal/mol. Moreover, in series [2], the Tm came out at 58.4 °C.
For the sequence GGGTGAGGAAACTCACCC (((((((....))))))), in series [1], the folding enthalpy is -33.8 kcal/mol. In addition, the Tm in series [2] was found to be 68.6 °C.
Take GGGTGAGGAAACTCATCC ((.((((....)))).)): the folding enthalpy in series [1] is -43.1 kcal/mol. The Tm in series [2] worked out at 49.2 °C.
In the case of GGGTGAGGAAACTCGTCC ((..(((....)))..)), the folding enthalpy in series [1] is -28.5 kcal/mol. The Tm in series [2] amounted to 34.3 °C.
With GGGTGATCGAAAGATCCC (((..(((....)))))), the folding enthalpy in series [1] is -19 kcal/mol. In series [2], the Tm was 50.2 °C.
Take GGGTGCCCGAAAGGGCCC (((..(((....)))))): the folding enthalpy in series [1] was -11.6 kcal/mol. Further, the Tm in series [2] came to 55.5 °C.
With GGGTGCGAAAGCAATCCC ((((((....)))..))), in series [1], the folding enthalpy is -21.8 kcal/mol. The Tm in series [2] was found to be 50.6 °C.
As to GGGTGCGAAAGCATCCC ((((((....))).))), the folding enthalpy in series [1] is -18.5 kcal/mol. Also, the Tm in series [2] was 65.2 °C.
For GGGTGCGAAAGCATTCCC ((((((....)))..))) the same measures were -17.4 kcal/mol and 46.9 °C.
On the same counts, the results for GGGTGGCCGAAAGGCCCC (((..(((....)))))) are -11.8 kcal/mol and 54.2 °C.
For GGGTGGCGAAAGCCCCC (((.(((....)))))), the folding enthalpy in series [1] was -17.3 kcal/mol. Besides, the Tm in series [2] turned out to be 66.9 °C.
For GGGTGGCGAAAGCCTCCC (((.(((....))).))), in series [1], the folding enthalpy was -28 kcal/mol. Also, the Tm in series [2] came to 66.2 °C.
For the sequence GGGTGGGAAACCACCC ((((((....)))))), the folding enthalpy in series [1] was -29.6 kcal/mol. Also, in series [2], the Tm was 68.2 °C.
For GGGTGTACGAAAGTACCC (((..(((....)))))) the same measures were -23.1 kcal/mol and 53.3 °C.
For the sequence GGGTGTGGAAACGCATCC ((.((.(....).)).)), in series [1], the folding enthalpy was -26.3 kcal/mol. In series [2], the Tm came to 41.3 °C.
GGGTGTGGAAACGTACCC ((((..(....)..)))): in series [1], the folding enthalpy was -28.7 kcal/mol. For the same sequence, the Tm in series [2] came out at 45.5 °C.
On the same counts, the results for GGGTTACGAAAGTACCC (((.(((....)))))) are -31.5 kcal/mol and 54.3 °C.
For GGGTTACGAAAGTATCCC (((.(((....))).))) the same measures were -43.4 kcal/mol and 51.4 °C.
GGGTTAGGAAACTGACCC ((((.((....)).)))): in series [1], the folding enthalpy is -34.6 kcal/mol. Further, the Tm in series [2] came out at 50 °C.
Consider GGGTTCGAAAGAACTCCC ((((((....)))..))), for which, in series [1], the folding enthalpy was -13.5 kcal/mol. Also, the Tm in series [2] amounted to 46.5 °C.
With GGGTTCGAAAGAAGCCCC ((((((....)))..))), the folding enthalpy in series [1] is -20.9 kcal/mol. The Tm in series [2] came out at 55.3 °C.
Regarding GGGTTTACGAAAGTACCC (((..(((....)))))), the folding enthalpy in series [1] is -24.2 kcal/mol. Further, the Tm in series [2] came out at 41.2 °C.
On the same counts, the results for GGGTTTCGAAAGAACCC (((.(((....)))))) are -38 kcal/mol and 51.2 °C.
In the case of GGGTTTGCGAAAGCACCC (((..(((....)))))), in series [1], the folding enthalpy was -18.9 kcal/mol. The Tm in series [2] amounted to 47.3 °C.
For GGGTTTGGAAACAAACCC (((((((....))))))) the same measures were -39.6 kcal/mol and 66.8 °C.
On the same counts, the results for GGGTTTGGAAACAAGTCC ((..(((....)))..)) are -22.3 kcal/mol and 30.4 °C.
On the same counts, the results for GGGTTTGGAAACAGACCC ((((.((....)).)))) are -39.9 kcal/mol and 48.8 °C.
Regarding GGGTTTGGAAACAGATCC ((.(.((....)).).)), the folding enthalpy in series [1] is -13 kcal/mol. In series [2], the Tm was 29.9 °C.
In the case of GGGTTTGGAAACGAACCC (((((.(....).))))), the folding enthalpy in series [1] is -59.2 kcal/mol. The Tm in series [2] came out at 52.3 °C.
